Source: ChEMBL document CHEMBL3596186, “Synthesis and biological evaluation of diarylthiazole derivatives as antimitotic and antivascular agents with potent antitumor activity” (Bioorg Med Chem, 2015)
Active and inactive are the calls of the source. No cut-off for these calls is given here.

How the values were obtained:
SK-OV-3 [1] = experiment: Antitumor activity against human SKOV3 cells xenografted in Balb/c athymic nude mouse assessed as tumor growth inhibition at 50 mg/kg, ip administered daily after 42 days; format: functional; conditions: SK-OV-3, ip, 1008 h, read-out: TGI
A549 [2] = experiment: Antiproliferative activity against human A549 cells after 48 hrs by MTT assay; format: functional, cell-based; conditions: A549, 48 h
Procedure, shortened: (§1)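 HCT116, HepG2, SMMC-7721, SK-OV-3 and A2780s grown in DMEM; A549 and MCF-7 in RPMI-1640; all with 10% FBS and penicillin/streptomycin at 37 °C, 5% CO2. Log-phase cells at 40,000-50,000 cells/mL treated with graded concentrations for 48 h. MTT 3 h, DMSO solubilization, A570. IC50 from percent growth versus untreated control; mean ± SEM of ≥3 independent dose-response experiments.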

HepG2 [3] = experiment: Induction of apoptosis in human HepG2 cells assessed as late apoptotic cells at 0.2 uM after 48 hrs by annexin V/propidium iodide staining-based flow cytometry (reference value: 3.74%); format: functional
HCT-116 [4] = experiment: Induction of apoptosis in human HCT116 cells assessed as necrotic cells at 1 uM after 24 hrs by annexin V/propidium iodide staining-based flow cytometry (reference value: 3.49%); format: functional
HUVEC = experiment: Antivascular activity against HUVEC assessed as aggregation of cells in small clumps at 250 to 500 nM after 8 hrs by Matrigel assay; format: functional, cell-based; conditions: Homo sapiens
Procedure, shortened: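 Wells of prechilled plates coated with Matrigel and solidified 45 min at 37 °C. HUVECs (1 × 10^4) in EBM-2 containing compound (125-500 nM) seeded onto the gel and incubated 8 h at 37 °C. Capillary networks photographed at 100×; tubule numbers and line lengths counted manually.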

HepG2 [5] = experiment: Induction of apoptosis in human HepG2 cells assessed as early apoptotic cells at 1 uM after 24 hrs by annexin V/propidium iodide staining-based flow cytometry (reference value: 0.87%); format: functional
SK-OV-3 [6] = experiment: Antiproliferative activity against human SKOV3 cells after 48 hrs by MTT assay; format: functional, cell-based; conditions: SK-OV-3, 48 h; procedure, shortened: as §1
HCT-116 [7] = experiment: Induction of apoptosis in human HCT116 cells assessed as necrotic cells at 0.2 uM after 24 hrs by annexin V/propidium iodide staining-based flow cytometry (reference value: 3.49%); format: functional
HCT-116 [8] = experiment: Induction of apoptosis in human HCT116 cells assessed as late apoptotic cells at 1 uM after 48 hrs by annexin V/propidium iodide staining-based flow cytometry (reference value: 1.71%); format: functional
NCI-H1975 = experiment: Antiproliferative activity against human gefitinib-resistant NCI-H1975 cells after 48 hrs by MTT assay; format: functional, cell-based; conditions: NCI-H1975, 48 h
HepG2 [9] = experiment: Cell cycle arrest in human HepG2 cells assessed as accumulation at G1 phase at 1 uM after 24 hrs by flow cytometry (reference value: 62.74%); format: functional
HCT-116 [10] = experiment: Antiproliferative activity against human HCT116 cells after 48 hrs by MTT assay; format: functional, cell-based; conditions: HCT-116, 48 h; procedure, shortened: as §1
HepG2 [11] = experiment: Induction of apoptosis in human HepG2 cells assessed as necrotic cells at 0.5 uM after 24 hrs by annexin V/propidium iodide staining-based flow cytometry (reference value: 1.59%); format: functional
A549 [12] = experiment: Resistance ratio, ratio of IC50 for human taxol-resistant A549 cells to IC50 for human A549 cells; format: functional
Procedure, shortened: (§2)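 MTT assay: log-phase cells at 40,000-50,000 cells/mL in RPMI-1640 with 10% FBS, exposed to graded concentrations for 48 h, then MTT 3 h, DMSO solubilization, absorbance at 570 nm. IC50 from growth versus untreated control, at least three independent experiments. Ratio = resistant-line IC50 / parental-line IC50.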

HepG2 [13] = experiment: Induction of apoptosis in human HepG2 cells assessed as early apoptotic cells at 0.5 uM after 48 hrs by annexin V/propidium iodide staining-based flow cytometry (reference value: 0.87%); format: functional
HCT-116 [14] = experiment: Cell cycle arrest in human HCT116 cells assessed as accumulation at G2/M phase at 0.2 uM after 24 hrs by flow cytometry (reference value: 20.36%); format: functional
HCT-116 [15] = experiment: Induction of apoptosis in human HCT116 cells assessed as early apoptotic cells at 1 uM after 24 hrs by annexin V/propidium iodide staining-based flow cytometry (reference value: 2.83%); format: functional
Procedure, shortened: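 HCT116 cells treated with compound or DMSO for 24 or 48 h, trypsinized, washed twice in PBS and dual-stained with annexin-V and PI. Analysed by flow cytometry: early apoptotic cells scored as annexin-V+/PI−, late apoptotic cells as annexin-V+/PI+.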

HepG2 [16] = experiment: Cell cycle arrest in human HepG2 cells assessed as accumulation at G2/M phase at 1 uM after 24 hrs by flow cytometry (reference value: 11.29%); format: functional
HCT-116 [17] = experiment: Cell cycle arrest in human HCT116 cells assessed as accumulation at G1 phase at 0.5 uM after 24 hrs by flow cytometry (reference value: 53.98%); format: functional
HCT-116 [18] = experiment: Antitumor activity against human HCT116 cells xenografted in ip dosed Balb/c athymic nude mouse assessed as tumor growth inhibition administered daily; format: functional, organism-based
Procedure, shortened: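 Female Balb/C athymic nude mice, 5-6 weeks old, implanted s.c. in the right flank with HCT116 cells in 100 µL HBSS. Tumor volume (π/6 × L × W²) and body weight measured every 2 days. Inhibition = (1 − treated/control tumor weight) × 100%.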

HCT-116 [19] = experiment: Induction of apoptosis in human HCT116 cells assessed as necrotic cells at 0.5 uM after 48 hrs by annexin V/propidium iodide staining-based flow cytometry (reference value: 3.49%); format: functional
HepG2 [20] = experiment: Induction of apoptosis in human HepG2 cells assessed as necrotic cells at 0.2 uM after 24 hrs by annexin V/propidium iodide staining-based flow cytometry (reference value: 1.59%); format: functional
MCF7 = experiment: Resistance ratio, ratio of IC50 for human doxorubicin-resistant MCF7 cells to IC50 for human MCF7 cells; format: functional; procedure, shortened: as §2
HCT-116 [21] = experiment: Cell cycle arrest in human HCT116 cells assessed as accumulation at G2/M phase at 1 uM after 24 hrs by flow cytometry (reference value: 20.36%); format: functional

For CCOc1ccc(-c2nc(N)sc2-c2cc(OC)c(OC)c(OC)c2)cc1, the inhibition in vivo at 50 mg/kg (SK-OV-3 [1]) was 72.7%, the IC50 (A549 [2]) was 84 nM and the Activity (HepG2 [3]) was 4.17%. The Activity (HCT-116 [4]) was 3.15%, the Activity (HUVEC) was “Active” and the Activity (HepG2 [5]) was 25.4%. The IC50 (SK-OV-3 [6]) was 14.2 nM, the Activity (HCT-116 [7]) was 3.69% and the Activity (HCT-116 [8]) was 32.6%. It also gave an IC50 (NCI-H1975) of 217 nM, an Activity (HepG2 [9]) of 8.69% and an IC50 (HCT-116 [10]) of 8.4 nM. For the same molecule, the Activity (HepG2 [11]) was 0.81%, the “Ratio IC50” value (A549 [12]) was 0.51 and the Activity (HepG2 [13]) was 65.3%. For the same molecule, the Activity (HCT-116 [14]) was 48.79%, the Activity (HCT-116 [15]) was 17.6% and the Activity (HepG2 [16]) was 83.67%. The Activity (HCT-116 [17]) was 11.45%, the Activity (HCT-116 [18]) was “Dose-dependent effect” and the Activity (HCT-116 [19]) was 4.36%. The Activity (HepG2 [20]) was 0.95%, the “Ratio IC50” value (MCF7) was 1.9 and the Activity (HCT-116 [21]) was 9.22%.
